Activity calls are given as the source filed them. The rule behind the calls is not given here.
Tests used:
HT-22 [1] = test: Neuroprotective activity against glutamate-induced neuronal cell death in mouse HT22 cells assessed as increase in cell viability at 50 to 100 uM after 24 hrs by microscopy; format: functional, cell-based
[2] = Antioxidant activity assessed as DPPH radical scavenging activity at 100 uM; format: functional
HT-22 [3] = test: Neuroprotective activity against glutamate-induced neuronal cell death in mouse HT22 cells assessed as increase in cell viability after 24 hrs by Ez-CyTox reagent based assay; format: functional
Outline: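 HT22 cells (DMEM/10% FBS, 37 °C, 5% CO2) were plated at 1 × 10^4 per well and left to adhere for 24 h. Glutamate (5 mM final) was added together with compounds for 24 h. EZ-Cytox reagent was applied for 30 min and absorbance read at 450 nm. Viability is given as % of untreated live control; mean ± SEM.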

HT-22 [4] = test: Neuroprotective activity against glutamate-induced apoptotic cell death in mouse HT22 cells at 50 to 100 uM after 10 hrs by Alexa fluor-488 annexin V/PI staining based cytometric analysis; format: functional
Outline: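 HT22 cells were seeded at 2 × 10^5 per well and treated with 5 mM glutamate and 50 or 100 μM compound for 10 h. Cells were harvested, washed in PBS, and equal numbers were labelled with Alexa Fluor 488 annexin V in binding buffer for 20 min, then with propidium iodide. Cells were counted by image-based cytometry as % annexin V-positive; mean ± SEM.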

HT-22 [5] = test: Inhibition of glutamate-induced intracellular calcium level in mouse HT22 cells at 100 uM after 8 hrs by Flu-4 AM probe based fluorescence microscopic analysis relative to control; format: functional
Outline: (§1)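 HT22 mouse hippocampal cells (DMEM, 10% FBS, penicillin/streptomycin, 37 °C, 5% CO2) were seeded at 5 × 10^4 cells/well and co-treated with 5 mM glutamate and the test agent for 8 h. They were then loaded with 2 μM Fluo-4 AM and rinsed with phenol-red-free medium. Fluorescence images were quantified as fold change versus untreated control cells (mean ± SEM).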

HT-22 [6] = test: Inhibition of glutamate-induced intracellular ROS generation in mouse HT22 cells at 50 to 100 uM after 8 hrs by DCF-DA probe based fluorescence microscopic analysis; format: functional, cell-based
Outline: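 HT22 cells were seeded at 1 × 10^4 per well in DMEM/10% FBS at 37 °C, 5% CO2. They were exposed to 5 mM glutamate with or without compound for 8 h, loaded with 10 μM DCF-DA for 30 min and washed three times with PBS. DCF fluorescence was read at ex 495/em 517 nm on a plate reader and expressed against control; images were taken by fluorescence microscopy. Mean ± SEM.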

[7] = target: MAP kinase p38 (Mus musculus) (UniProt P47811+O08911+Q9WUI1+Q9Z1B7); test: Inhibition of glutamate-induced p38 phosphorylation in mouse HT22 cells at 50 to 100 uM after 8 hrs by Western blot analysis; format: cell-based
Outline: (§2)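 Mouse hippocampal HT22 cells were grown in DMEM with 10% FBS and penicillin/streptomycin at 37 °C in 5% CO2. Cells were exposed to 5 mM glutamate plus 50 or 100 μM compound for 8 h, then lysed in RIPA buffer with protease inhibitors. Lysates were run on SDS-PAGE and transferred to PVDF. Membranes were blocked in 5% milk and probed for 1 h with p-/total ERK1/2, JNK, p38 and GAPDH antibodies. Chemiluminescent bands were quantified as fold of control; mean ± SEM.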

[8] = Antioxidant activity assessed as DPPH radical scavenging activity; format: functional
HT-22 [9] = test: Inhibition of glutamate-induced intracellular calcium level in mouse HT22 cells at 50 uM after 8 hrs by Flu-4 AM probe based fluorescence microscopic analysis relative to control; format: functional; outline: as §1
Mus musculus = species on record: Mus musculus; test: Inhibition of glutamate-induced JNK phosphorylation in mouse HT22 cells at 50 to 100 uM after 8 hrs by Western blot analysis; format: cell-based; outline: as §2
[10] = target: Mitogen-activated protein kinase 1 and 3 (ERK2 and ERK1) (Mus musculus) (UniProt P63085+Q63844); test: Inhibition of glutamate-induced ERK1/2 phosphorylation in mouse HT22 cells at 50 to 100 uM after 8 hrs by Western blot analysis; format: cell-based; outline: as §2
Chain of Mitogen-activated protein kinase 1 and 3 (ERK2 and ERK1) (Mus musculus) (P63085 whole entry, looked up): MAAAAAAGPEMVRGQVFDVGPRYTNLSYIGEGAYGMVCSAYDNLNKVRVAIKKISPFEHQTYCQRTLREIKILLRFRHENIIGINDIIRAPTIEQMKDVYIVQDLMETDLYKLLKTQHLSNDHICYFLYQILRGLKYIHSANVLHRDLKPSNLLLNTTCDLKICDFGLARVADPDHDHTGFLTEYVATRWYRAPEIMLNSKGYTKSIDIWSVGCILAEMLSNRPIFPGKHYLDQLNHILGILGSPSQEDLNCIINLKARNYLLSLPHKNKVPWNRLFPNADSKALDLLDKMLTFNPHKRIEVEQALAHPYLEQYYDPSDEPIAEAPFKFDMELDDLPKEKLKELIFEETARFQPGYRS
Chain of Mitogen-activated protein kinase 1 and 3 (ERK2 and ERK1) (Mus musculus) (Q63844 whole entry, looked up): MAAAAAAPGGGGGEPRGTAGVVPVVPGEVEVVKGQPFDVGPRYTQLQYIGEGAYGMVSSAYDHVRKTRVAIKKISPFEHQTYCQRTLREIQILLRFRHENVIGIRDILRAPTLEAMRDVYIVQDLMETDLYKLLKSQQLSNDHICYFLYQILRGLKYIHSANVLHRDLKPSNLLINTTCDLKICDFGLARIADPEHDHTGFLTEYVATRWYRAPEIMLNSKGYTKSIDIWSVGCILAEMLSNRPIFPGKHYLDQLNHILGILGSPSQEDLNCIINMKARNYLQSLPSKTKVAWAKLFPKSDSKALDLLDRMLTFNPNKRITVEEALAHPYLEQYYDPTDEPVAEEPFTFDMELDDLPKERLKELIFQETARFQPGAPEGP

SMILES: COc1cc(C)cc2c1C(=O)c1c(cc(O)c(O)c1O)C2=O
- Activity (HT-22 [1]): Active
- Activity [2]: 70%
- Activity (HT-22 [3]): Dose-dependent effect
- Activity (HT-22 [4]): Active
- fold change (FC) (HT-22 [5]): 0.98
- inhibition (HT-22 [6]): Active
- inhibition [7]: Active
- Activity [8]: Dose-dependent effect
- IC50 [8]: 42.2 µM
- fold change (FC) (HT-22 [9]): 1.4
- inhibition (Mus musculus): Active
- inhibition [10]: Active

Source: ChEMBL document CHEMBL4145583, “Neuroprotective Compound from an Endophytic Fungus, Colletotrichum sp. JS-0367” (J Nat Prod, 2018)
